Legend:
[1] = biological target: T1, Muscarinic acetylcholine receptor M1 (Homo sapiens, UniProt P11229); assay: biochemical; type: cell-based, CHO
T1 sequence (P11229 whole entry): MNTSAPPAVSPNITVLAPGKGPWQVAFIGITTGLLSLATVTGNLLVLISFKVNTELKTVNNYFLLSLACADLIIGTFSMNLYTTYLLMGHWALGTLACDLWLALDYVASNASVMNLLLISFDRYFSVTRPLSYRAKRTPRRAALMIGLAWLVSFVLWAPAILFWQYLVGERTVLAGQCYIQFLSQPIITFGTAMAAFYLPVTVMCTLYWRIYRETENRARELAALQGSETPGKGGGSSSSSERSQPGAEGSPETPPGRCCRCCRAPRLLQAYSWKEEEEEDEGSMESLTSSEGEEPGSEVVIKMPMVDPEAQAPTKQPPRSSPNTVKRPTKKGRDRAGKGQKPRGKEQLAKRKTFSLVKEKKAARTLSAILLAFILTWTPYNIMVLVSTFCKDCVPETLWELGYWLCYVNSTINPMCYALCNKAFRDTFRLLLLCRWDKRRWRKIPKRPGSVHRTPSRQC

[2] = biological target: T2, Muscarinic acetylcholine receptor M2 (Homo sapiens, UniProt P08172); assay: Displacement of [3H]QNB from human muscarinic M2 receptor expressed in CHO cells; type: cell-based
T2 sequence (P08172 whole entry): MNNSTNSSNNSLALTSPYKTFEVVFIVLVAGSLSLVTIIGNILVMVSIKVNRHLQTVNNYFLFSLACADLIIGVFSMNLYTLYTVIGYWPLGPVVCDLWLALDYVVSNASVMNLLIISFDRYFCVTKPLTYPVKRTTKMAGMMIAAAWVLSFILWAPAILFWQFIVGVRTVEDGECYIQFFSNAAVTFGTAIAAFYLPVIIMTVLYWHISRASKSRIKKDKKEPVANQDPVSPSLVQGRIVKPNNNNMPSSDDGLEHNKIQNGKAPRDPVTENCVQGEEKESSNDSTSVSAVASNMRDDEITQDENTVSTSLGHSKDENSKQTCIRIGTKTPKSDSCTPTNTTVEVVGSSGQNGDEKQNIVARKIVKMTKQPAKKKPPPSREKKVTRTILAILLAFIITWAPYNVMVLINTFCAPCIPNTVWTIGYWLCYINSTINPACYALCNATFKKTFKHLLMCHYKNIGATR
In short: (§1)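 Membranes (10-50 µg protein) from stable CHO lines expressing human m2-m5, competed against 180 pM [3H]QNB in 50 mM Tris-HCl pH 7.4 with 1% DMSO; 120 min at 25 °C to equilibrium; nonspecific binding with 0.5 µM atropine; GF-C filtration, scintillation counting; IC50 by logistic fit, Ki via Cheng–Prusoff using saturation-derived KD (5–2500 pM [3H]QNB).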

[3] = biological target: Muscarinic acetylcholine receptor M3 (Homo sapiens, UniProt P20309); assay: Displacement of [3H]QNB from human muscarinic M3 receptor expressed in CHO cells; type: cell-based
Muscarinic acetylcholine receptor M3 (Homo sapiens, UniProt P20309), sequence (P20309 whole entry): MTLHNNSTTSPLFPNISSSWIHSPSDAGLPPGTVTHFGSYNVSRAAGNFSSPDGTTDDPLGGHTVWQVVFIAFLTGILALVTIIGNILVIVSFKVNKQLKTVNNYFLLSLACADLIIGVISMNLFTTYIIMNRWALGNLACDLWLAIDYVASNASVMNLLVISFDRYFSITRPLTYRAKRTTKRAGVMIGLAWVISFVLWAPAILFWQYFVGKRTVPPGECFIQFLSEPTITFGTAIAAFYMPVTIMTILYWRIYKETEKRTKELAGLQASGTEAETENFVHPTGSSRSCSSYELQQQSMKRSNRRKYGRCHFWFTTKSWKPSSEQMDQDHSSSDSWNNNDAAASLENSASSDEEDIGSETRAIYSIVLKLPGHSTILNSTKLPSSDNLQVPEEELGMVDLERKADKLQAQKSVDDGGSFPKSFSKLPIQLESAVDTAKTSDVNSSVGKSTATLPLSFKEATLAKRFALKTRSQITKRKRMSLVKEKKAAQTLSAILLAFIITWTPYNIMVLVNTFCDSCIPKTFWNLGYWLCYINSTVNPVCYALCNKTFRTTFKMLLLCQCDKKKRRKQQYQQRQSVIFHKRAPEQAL

[4] = biological target: T3, Muscarinic acetylcholine receptor M4 (Homo sapiens, UniProt P08173); assay: Displacement of [3H]QNB from human muscarinic M4 receptor expressed in CHO cells; type: cell-based
T3 sequence (P08173 whole entry): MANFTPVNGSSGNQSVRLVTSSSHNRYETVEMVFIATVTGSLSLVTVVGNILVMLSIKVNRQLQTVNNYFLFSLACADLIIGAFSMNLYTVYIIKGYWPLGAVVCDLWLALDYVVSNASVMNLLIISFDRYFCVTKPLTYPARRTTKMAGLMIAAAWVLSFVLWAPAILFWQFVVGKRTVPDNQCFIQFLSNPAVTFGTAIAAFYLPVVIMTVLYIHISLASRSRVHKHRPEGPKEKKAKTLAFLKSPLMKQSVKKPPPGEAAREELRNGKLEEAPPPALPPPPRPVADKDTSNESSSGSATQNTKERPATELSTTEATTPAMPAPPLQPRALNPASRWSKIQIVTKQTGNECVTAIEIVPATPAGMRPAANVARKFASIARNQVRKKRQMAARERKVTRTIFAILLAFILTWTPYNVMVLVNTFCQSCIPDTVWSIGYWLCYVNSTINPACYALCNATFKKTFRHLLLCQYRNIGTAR
In short: as §1

[5] = biological target: T4, Muscarinic acetylcholine receptor M5 (Homo sapiens, UniProt P08912); assay: Displacement of [3H]QNB from human muscarinic M5 receptor expressed in CHO cells; type: cell-based
T4 sequence (P08912 whole entry): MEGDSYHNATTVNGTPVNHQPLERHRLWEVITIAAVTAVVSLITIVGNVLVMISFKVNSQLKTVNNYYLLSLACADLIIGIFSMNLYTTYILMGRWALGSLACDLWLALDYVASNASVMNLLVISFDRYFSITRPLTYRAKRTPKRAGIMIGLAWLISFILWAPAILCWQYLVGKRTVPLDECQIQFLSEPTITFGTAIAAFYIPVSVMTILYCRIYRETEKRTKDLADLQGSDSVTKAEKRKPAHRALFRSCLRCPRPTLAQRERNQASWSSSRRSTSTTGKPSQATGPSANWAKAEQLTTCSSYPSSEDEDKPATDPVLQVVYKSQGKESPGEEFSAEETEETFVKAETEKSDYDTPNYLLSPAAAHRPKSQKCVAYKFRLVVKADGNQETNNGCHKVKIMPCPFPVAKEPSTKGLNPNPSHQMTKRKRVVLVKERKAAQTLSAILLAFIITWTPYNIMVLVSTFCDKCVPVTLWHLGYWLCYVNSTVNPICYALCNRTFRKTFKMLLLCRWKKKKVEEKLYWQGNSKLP

Oryctolagus cuniculus = species: Oryctolagus cuniculus; assay: Intrinsic activity at muscarinic M1 receptor in electrically stimulated New Zealand rabbit vas deferens relative to McN-A-343; type: tissue-based
In short: (§2)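 Intrinsic activity as ratio of compound's maximal response to that of reference full agonist (McN-A-343 for vas deferens, bethanechol for atrium and ileum), from cumulative concentration–response curves; mean of 6-8 experiments.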

Cavia porcellus = species: Cavia porcellus; assay: Intrinsic activity at muscarinic M2 receptor in electrically stimulated guinea-pig left atrium relative to benthanechol; type: tissue-based; settings: Cardiac atrium
In short: as §2

[6] = biological target: Muscarinic acetylcholine receptor M3 (Cavia porcellus) (UniProt Q8VH26); assay: Intrinsic activity at muscarinic M3 receptor in guinea-pig ileum relative to benthanechol; type: tissue-based
Muscarinic acetylcholine receptor M3 (Cavia porcellus), sequence (Q8VH26 1-587): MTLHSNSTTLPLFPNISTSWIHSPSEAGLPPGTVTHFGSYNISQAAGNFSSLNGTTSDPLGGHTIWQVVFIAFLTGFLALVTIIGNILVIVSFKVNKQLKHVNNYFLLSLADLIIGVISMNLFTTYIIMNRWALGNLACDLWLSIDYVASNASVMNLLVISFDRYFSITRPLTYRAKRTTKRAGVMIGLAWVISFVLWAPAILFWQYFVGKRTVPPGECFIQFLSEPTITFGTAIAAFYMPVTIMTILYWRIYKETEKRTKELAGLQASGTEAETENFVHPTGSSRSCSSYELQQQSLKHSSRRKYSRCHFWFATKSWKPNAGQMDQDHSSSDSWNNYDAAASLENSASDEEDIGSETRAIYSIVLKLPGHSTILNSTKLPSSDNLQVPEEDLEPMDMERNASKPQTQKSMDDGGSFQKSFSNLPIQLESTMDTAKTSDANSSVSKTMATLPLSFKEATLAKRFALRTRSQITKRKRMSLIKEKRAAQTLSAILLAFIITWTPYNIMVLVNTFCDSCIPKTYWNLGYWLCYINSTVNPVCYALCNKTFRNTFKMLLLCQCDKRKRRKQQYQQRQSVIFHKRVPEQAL
In short: as §2

[7] = Antagonist activity at muscarinic M1 receptor in electrically stimulated New Zealand rabbit vas deferens; type: functional, Oryctolagus cuniculus
In short: (§3)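 Antagonist mode: after 30 min incubation with test compound (10 nM–100 µM), concentration–response curve to full agonist (bethanechol or McN-A-343) repeated; pKB as molar concentration giving twofold EC50 shift, Furchgott's method; mean of 6-8 experiments.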

[8] = Antagonist activity at muscarinic M2 receptor in electrically stimulated guinea-pig left atrium; type: functional, Cavia porcellus, Cardiac atrium
In short: as §3

[9] = biological target: Muscarinic acetylcholine receptor M3 (Cavia porcellus) (UniProt Q8VH26); assay: Antagonist activity at muscarinic M3 receptor in guinea-pig ileum; type: functional, tissue-based
In short: as §3

[10] = Agonist activity at muscarinic M2 receptor in electrically stimulated guinea-pig left atrium; type: functional, tissue-based; settings: Cavia porcellus, Cardiac atrium
[11] = biological target: T5, Muscarinic acetylcholine receptor M3 (Cavia porcellus, UniProt Q8VH26); assay: Agonist activity at muscarinic M3 receptor in guinea-pig ileum; type: functional, tissue-based
T5 sequence (Q8VH26 whole entry): as the sequence (Q8VH26 1-587) above
In short: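 Guinea-pig ileal segments 2–3 cm, 1.0 g tension, 37 °C Krebs-Henseleit with carbogen, 45 min equilibration; isometric contractions to cumulative agonist concentrations; pEC50 by least-squares linear regression; mean of 6-8 experiments.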

[12] = Binding affinity to muscarinic M2 receptor in electrically stimulated guinea-pig left atrium; type: tissue-based, Cavia porcellus, Cardiac atrium
In short: (§4)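 Apparent affinity pKD: for full agonists by receptor inactivation with phenoxybenzamine (1-10 µM, 20-30 min); for partial agonists by McKay's method comparing curves with reference full agonist; mean of 6-8 experiments.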

[13] = biological target: T5, Muscarinic acetylcholine receptor M3; assay: Binding affinity to muscarinic M3 receptor in guinea-pig ileum; type: tissue-based
In short: as §4

[14] = Agonist activity at muscarinic M1 receptor in electrically stimulated New Zealand rabbit vas deferens; type: functional, tissue-based; settings: Oryctolagus cuniculus
[15] = Binding affinity to muscarinic M1 receptor in electrically stimulated New Zealand rabbit vas deferens; type: tissue-based, Oryctolagus cuniculus
In short: as §4

SMILES | Ki [1] [µM] | Ki [2] [µM] | Ki [3] [µM] | Ki [4] [µM] | Ki [5] [µM] | Intrinsic activity (Oryctolagus cuniculus) | Intrinsic activity (Cavia porcellus) | Intrinsic activity [6] | pKb [7] | pKb [8] | pKb [9] | EC50 [10] [µM] | EC50 [11] [µM] | pKd [12] | Kd [13] [µM] | EC50 [14] [µM] | pKd [15]
O=C1CCON1CC#CCN1CCCC1 | 0.905 | 0.07 | 0.392 | 0.222 | 0.51 |  |  |  |  |  |  |  |  |  |  |  | 
O=C1CCON1CC#CCN1C2CCCC1CC2 |  | > 10 |  |  | > 10 |  |  |  |  |  |  |  |  |  |  |  | 
C[N+]1(CC#CCOc2cc(-c3ccccc3)on2)CCCC1.[I-] | 3.38 | > 10 | 1.45 | 5.99 | 1.84 | 0 | 0 | 0 | 6.88 | 5.95 | 5.53 |  |  |  |  |  | 
Cc1cc(OCC#CC[N+]2(C)CCCC2)no1.[I-] | 7.68 | 2.04 | 7.39 | 5.93 | 7.51 | 0 | 1 | 0.9 | 6.01 |  |  | 0.251 | 0.55 | 6.72 | 1.66 |  | 
C[N+]1(CC#CCN2OCCC2=O)CCc2ccccc21 (stereo unspecified) |  | > 10 |  |  | > 10 |  |  |  |  |  |  |  |  |  |  |  | 
O=C1CCON1CC#CCN1CCc2ccccc2C1 |  | > 10 |  |  | > 10 |  |  |  |  |  |  |  |  |  |  |  | 
CN(C)CC#CCOc1cc(-c2ccccc2)on1 |  | > 10 |  |  | > 10 |  |  |  |  |  |  |  |  |  |  |  | 
Cc1cc(OCC#CC[N+](C)(C)C)no1.[I-] | > 10 | 0.05 | 3.99 | 0.682 | 6.31 | 0.9 | 1 | 1 |  |  |  | 0.00661 | 0.00724 | 7.03 | 0.676 | 0.0398 | 6.97
C(#CCOc1ccon1)CO/N=C1\CN2CCC1CC2.O=C(O)/C=C/C(=O)O |  |  |  |  |  | 0 | 0.7 | 0.9 | 5.85 |  |  | 3.09 | 1.02 | 5.97 | 3.63 |  | 
Cc1cc(OCC#CCN2CCCC2)no1.O=C(O)/C=C/C(=O)O |  | > 10 |  |  | > 10 | 0 | 0 | 0.4 | 5.66 | 4.81 |  |  | 15.1 |  | 15.5 |  | 
C[N+]1(CC#CCOC2=NOCC2)CCc2ccccc21 (stereo unspecified) | > 10 | 4.1 | 5.54 | > 10 | > 10 |  |  |  |  |  |  |  |  |  |  |  | 
C(#CCN1CCc2ccccc21)COC1=NOCC1 |  | > 10 |  |  | > 10 |  |  |  |  |  |  |  |  |  |  |  | 
C(#CCN1CCCCC1)COC1=NOCC1.O=C(O)C(=O)O | 4.55 | 0.876 | 3.92 | 6.04 | 5.14 | 0 | 0.6 | 1 | 5.91 |  |  | 1.1 | 1.78 | 6.22 | 21.9 |  | 
C(#CCN1CCc2ccccc2C1)COC1=NOCC1 |  | > 10 |  |  | > 10 |  |  |  |  |  |  |  |  |  |  |  | 
CC(C[N+](C)(C)C)OC(N)=O (stereo unspecified) [BETHANECHOL] |  |  |  |  |  |  | 1 | 1 |  |  |  | 0.646 | 0.427 | 5.37 | 12.6 |  | 
C[N+]1(CC#CCN2OCCC2=O)CCc2ccccc2C1 (stereo unspecified) |  | > 10 |  |  | > 10 |  |  |  |  |  |  |  |  |  |  |  | 
C(#CCN1CCCC1)COc1cc(-c2ccccc2)on1 | 6.14 | > 10 | 4.01 | 5.48 | 6.88 | 1 | 0.6 | 0 |  |  | 4.94 | 21.9 |  |  |  | 44.7 | 
C[N+]1(CC#CCOC2=NOCC2)CCc2ccccc2C1 (stereo unspecified) | 6.96 | 0.474 | 0.887 | 2.26 | 5.66 |  |  |  |  |  |  |  |  |  |  |  | 
C[N+]1(CC#CCOC2=NOCC2)CCCCC1.[I-] | 7.37 | 0.219 | 4.74 | 1.68 | 4.12 | 0.4 | 1 | 1 |  |  |  | 0.0457 | 0.269 | 6.74 | 0.295 | 0.794 | 6.51
C[N+](C)(C)CC#CCOC(=O)Nc1cccc(Cl)c1.[Cl-] |  |  |  |  |  | 1 |  |  |  |  |  |  |  |  |  | 0.398 | 7.2
C[N+]1(CC#CCN2OCCC2=O)CCCCC1 |  | > 10 |  |  | > 10 |  |  |  |  |  |  |  |  |  |  |  | 
C[N+]12CCC(CC1)/C(=N/OCC#CCOc1ccon1)C2.[I-] |  | > 10 |  |  | > 10 | 0.9 |  | 0.7 |  |  |  | > 100 | 3.55 |  | 9.33 | 4.27 | 3.82
Cc1cc(OCC#CCN(C)C)no1.O=C(O)/C=C/C(=O)O | > 10 | 3.8 | > 10 | 1.1 | > 10 | 0.6 | 1 | 1.1 |  |  |  | 0.513 | 0.794 | 3.56 | 39.8 | 3.47 | 5.45
